The inhibition is the change of the read-out against control, counted positive when it falls. The pIC50 is −log10 of the IC50, conventionally taken in molar units.

One compound from ChEMBL document CHEMBL4376814, “Novel cyclin-dependent kinase 9 (CDK9) inhibitor with suppression of cancer stemness activity against non-small-cell lung cancer” (Eur J Med Chem, 2019) can be followed below.

Test [1] relates to A549. As to the kind of experiment: Induction of apoptosis in human A549 cells assessed as viable cells at 0.25 uM after 48 hrs by AnnexinV-FITC/PI staining-based flow cytometric analysis (reference value: 88.8%). It counts as functional. Particulars: A549, 48 h, read-out: Activity. Background: In flow cytometry, cells or beads pass a laser one at a time.
Test [2] concerns the target Serine/threonine-protein kinase Nek11 (Homo sapiens) (UniProt Q8NG66). As to the kind of experiment: Inhibition of recombinant full-length human NEK11 at 1 uM using myelin basic protein as substrate measured after 40 mins in presence of [gamma33P]ATP by scintillation counting method relative to control.
The species entered for test [3] is Homo sapiens. As to the kind of experiment: Inhibition of recombinant human MARK1 V16E/T20S double mutant (2 to end residues) at 1 uM using KKKVSRSGLYRSPSMPENLNRPR as substrate measured after 40 mins in presence of [gamma33P]ATP by scintillation counting method relative to control.
For test [4], the target named is Interleukin-1 receptor-associated kinase 1 (Homo sapiens) (UniProt P51617). Particulars: 1 uM.
The subject of test [5] is Proto-oncogene tyrosine-protein kinase receptor Ret (Homo sapiens), P07949 [V804L]. As to the kind of experiment: Inhibition of human Ret V804L mutant (658 to end residues) at 1 uM using KKKVSRSGLYRSPSMPENLNRPR as substrate measured after 40 mins in presence of [gamma33P]ATP by scintillation counting method relative to control. Put shortly: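 Percent inhibition of kinase activity at a single compound concentration, measured by the outsourced Eurofins KinaseProfiler panel. Values are the mean of two independent experiments.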

The target in test [6] is Serine/threonine-protein kinase Nek2 (Homo sapiens) (UniProt P51955). As to the kind of experiment: Inhibition of recombinant full-length human NEK2 at 1 uM using myelin basic protein as substrate measured after 40 mins in presence of [gamma33P]ATP by scintillation counting method relative to control.
For test [7], the target named is Rhodopsin kinase GRK7 (Homo sapiens) (UniProt Q8WTQ7). Put plainly: Inhibition of recombinant full-length human GRK7 at 1 uM using casein as substrate measured after 40 mins in presence of [gamma33P]ATP by scintillation counting method relative to control.
Chain of Rhodopsin kinase GRK7 (Homo sapiens) (Q8WTQ7 whole entry): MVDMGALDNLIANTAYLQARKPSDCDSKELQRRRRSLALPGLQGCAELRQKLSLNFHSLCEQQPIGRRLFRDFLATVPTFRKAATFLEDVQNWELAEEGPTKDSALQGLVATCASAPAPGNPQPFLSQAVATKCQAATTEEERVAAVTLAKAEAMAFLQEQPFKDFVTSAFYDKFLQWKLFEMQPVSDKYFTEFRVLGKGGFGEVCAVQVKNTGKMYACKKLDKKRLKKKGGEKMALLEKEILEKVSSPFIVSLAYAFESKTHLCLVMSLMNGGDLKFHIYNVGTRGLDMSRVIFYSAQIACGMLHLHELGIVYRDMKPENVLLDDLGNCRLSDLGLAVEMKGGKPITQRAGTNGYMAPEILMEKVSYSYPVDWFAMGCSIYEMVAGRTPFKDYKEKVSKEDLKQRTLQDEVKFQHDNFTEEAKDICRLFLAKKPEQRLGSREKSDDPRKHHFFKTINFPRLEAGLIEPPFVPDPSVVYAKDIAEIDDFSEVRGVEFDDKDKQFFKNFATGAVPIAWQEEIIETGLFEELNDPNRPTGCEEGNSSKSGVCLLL
Test [8] addresses Mitogen-activated protein kinase 10 (Homo sapiens) (UniProt P53779). As to the kind of experiment: Inhibition of recombinant full-length human JNK3 at 1 uM using peptide as substrate measured after 40 mins in presence of [gamma33P]ATP by scintillation counting method relative to control.
The subject of test [9] is NCI-H1299. Put plainly: Induction of apoptosis in human H1299 cells assessed as early apoptotic cells at 0.25 uM after 48 hrs by AnnexinV-FITC/PI staining-based flow cytometric analysis (reference value: 0.248%). It counts as functional.
The target in test [10] is Mitogen-activated protein kinase 8 (Homo sapiens) (UniProt P45983). As to the kind of experiment: Inhibition of recombinant full-length human JNK1alpha1 at 1 uM using ATF2 as substrate measured after 40 mins in presence of [gamma33P]ATP by scintillation counting method relative to control.
Test [11] deals with Inhibitor of nuclear factor kappa-B kinase subunit epsilon (Homo sapiens) (UniProt Q14164). As to the kind of experiment: Inhibition of recombinant full-length human IKKepsilon at 1 uM using casein as substrate measured after 40 mins in presence of [gamma33P]ATP by scintillation counting method relative to control.
For test [12], the target named is Mitogen-activated protein kinase 11 (Homo sapiens) (UniProt Q15759). Put plainly: Inhibition of recombinant full-length human SAPK2b at 1 uM using myelin basic protein as substrate measured after 40 mins in presence of [gamma33P]ATP by scintillation counting method relative to control.
Chain of Mitogen-activated protein kinase 11 (Homo sapiens) (Q15759 whole entry): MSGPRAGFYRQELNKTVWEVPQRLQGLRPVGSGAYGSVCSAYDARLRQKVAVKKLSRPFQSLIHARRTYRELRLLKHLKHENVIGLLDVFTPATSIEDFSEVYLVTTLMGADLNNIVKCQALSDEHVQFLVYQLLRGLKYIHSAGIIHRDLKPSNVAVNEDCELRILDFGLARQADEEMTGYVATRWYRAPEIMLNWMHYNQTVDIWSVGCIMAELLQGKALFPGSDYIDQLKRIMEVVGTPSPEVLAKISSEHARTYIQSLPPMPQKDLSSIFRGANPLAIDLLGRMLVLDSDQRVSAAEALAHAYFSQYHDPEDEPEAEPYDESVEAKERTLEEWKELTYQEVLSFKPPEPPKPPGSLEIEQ
Test [13] has as its target Serine/threonine-protein kinase 32B (Homo sapiens) (UniProt Q9NY57). As to the kind of experiment: Inhibition of recombinant full-length human STK32B at 1 uM using casein as substrate measured after 120 mins in presence of [gamma33P]ATP by scintillation counting method relative to control.
Test [14] relates to Hepatocyte growth factor receptor (Homo sapiens), P08581 [Y1230H]. Put plainly: Inhibition of recombinant human MET A1209G/V1290L/Y1248H mutant (974 to end residues) at 1 uM using KKKGQEEEYVFIE as substrate measured after 40 mins in presence of [gamma33P]ATP by scintillation counting method relative to control.
Chain of Hepatocyte growth factor receptor (Homo sapiens), P08581 [Y1230H] (P08581 whole entry Y1230H): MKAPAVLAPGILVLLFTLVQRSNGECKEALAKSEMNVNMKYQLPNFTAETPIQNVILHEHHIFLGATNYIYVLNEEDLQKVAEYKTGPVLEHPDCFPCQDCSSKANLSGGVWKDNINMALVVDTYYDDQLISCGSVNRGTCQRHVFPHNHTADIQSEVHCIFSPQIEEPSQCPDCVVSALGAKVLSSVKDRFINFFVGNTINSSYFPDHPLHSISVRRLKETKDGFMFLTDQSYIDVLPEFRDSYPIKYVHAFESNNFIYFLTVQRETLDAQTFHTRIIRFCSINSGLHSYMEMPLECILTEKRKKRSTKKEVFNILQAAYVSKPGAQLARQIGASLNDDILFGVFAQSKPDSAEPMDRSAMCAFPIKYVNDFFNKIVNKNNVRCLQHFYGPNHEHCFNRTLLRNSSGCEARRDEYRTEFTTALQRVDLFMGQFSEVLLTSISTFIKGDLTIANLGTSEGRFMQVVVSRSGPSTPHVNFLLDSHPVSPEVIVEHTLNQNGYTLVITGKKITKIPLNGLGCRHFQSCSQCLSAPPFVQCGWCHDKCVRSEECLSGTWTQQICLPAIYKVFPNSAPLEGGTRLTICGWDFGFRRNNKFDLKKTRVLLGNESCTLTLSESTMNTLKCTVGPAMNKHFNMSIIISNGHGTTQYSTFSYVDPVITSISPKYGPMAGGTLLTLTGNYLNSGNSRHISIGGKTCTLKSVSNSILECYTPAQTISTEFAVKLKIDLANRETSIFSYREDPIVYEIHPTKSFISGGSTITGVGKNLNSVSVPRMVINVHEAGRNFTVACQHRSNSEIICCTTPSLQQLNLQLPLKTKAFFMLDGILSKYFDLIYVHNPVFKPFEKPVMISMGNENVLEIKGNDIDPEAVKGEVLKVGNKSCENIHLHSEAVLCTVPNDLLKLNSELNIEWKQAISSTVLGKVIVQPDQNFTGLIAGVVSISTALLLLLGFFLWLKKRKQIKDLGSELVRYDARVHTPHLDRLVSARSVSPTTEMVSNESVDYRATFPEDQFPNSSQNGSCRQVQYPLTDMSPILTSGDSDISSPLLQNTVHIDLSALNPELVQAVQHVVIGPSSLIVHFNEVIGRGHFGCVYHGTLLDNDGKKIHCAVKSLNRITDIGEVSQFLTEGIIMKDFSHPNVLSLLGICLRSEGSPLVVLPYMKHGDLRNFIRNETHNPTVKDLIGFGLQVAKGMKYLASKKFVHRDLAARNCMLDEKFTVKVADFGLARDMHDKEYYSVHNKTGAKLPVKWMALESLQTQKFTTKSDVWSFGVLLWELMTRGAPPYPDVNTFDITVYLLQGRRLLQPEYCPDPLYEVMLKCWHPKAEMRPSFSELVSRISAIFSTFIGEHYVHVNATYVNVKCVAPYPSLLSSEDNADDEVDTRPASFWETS
In test [15] the target is Cyclin-dependent kinase 9 (Homo sapiens) (UniProt P50750). Particulars: A549, 0.25 uM.
Chain of Cyclin-dependent kinase 9 (Homo sapiens) (P50750 whole entry): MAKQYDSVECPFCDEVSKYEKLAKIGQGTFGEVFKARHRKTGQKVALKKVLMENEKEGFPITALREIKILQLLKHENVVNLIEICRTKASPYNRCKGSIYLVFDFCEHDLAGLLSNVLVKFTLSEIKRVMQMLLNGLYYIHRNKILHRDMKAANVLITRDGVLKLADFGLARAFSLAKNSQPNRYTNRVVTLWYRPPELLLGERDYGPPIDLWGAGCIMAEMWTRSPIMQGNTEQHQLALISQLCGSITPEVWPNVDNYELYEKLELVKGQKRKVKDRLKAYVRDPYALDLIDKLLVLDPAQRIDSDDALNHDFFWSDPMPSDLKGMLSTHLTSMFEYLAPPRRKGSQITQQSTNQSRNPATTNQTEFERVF
The species entered for test [16] is Homo sapiens. Put plainly: Inhibition of recombinant full-length human PI3K p110delta/p85alpha N253S mutant at 1 uM using phosphatidylinositol-4, 5-bisphosphate as substrate measured after 40 mins by fluorescence assay relative to control.
The target in test [17] is Serine/threonine-protein kinase BRSK1 (Homo sapiens) (UniProt Q8TDC3). As to the kind of experiment: Inhibition of recombinant human BrSK1 (2 to end residues) at 1 uM using KKKVSRSGLYRSPSMPENLNRPR as substrate measured after 40 mins in presence of [gamma33P]ATP by scintillation counting method relative to control.
Test [18] has as its target Tau-tubulin kinase 1 (Homo sapiens) (UniProt Q5TCY1). Put plainly: Inhibition of recombinant human TTBK1 (1 to 479 residues) at 1 uM using casein as substrate measured after 40 mins in presence of [gamma33P]ATP by scintillation counting method relative to control.
The target of test [19] is Phosphorylase b kinase gamma catalytic chain, skeletal muscle/heart isoform (Homo sapiens) (UniProt Q16816). As to the kind of experiment: Inhibition of recombinant full-length human PhKgamma1 at 1 uM using KKLNRTLSFAEPG as substrate measured after 120 mins in presence of [gamma33P]ATP by scintillation counting method relative to control.
Chain of Phosphorylase b kinase gamma catalytic chain, skeletal muscle/heart isoform (Homo sapiens) (Q16816 whole entry, looked up, canonical isoform): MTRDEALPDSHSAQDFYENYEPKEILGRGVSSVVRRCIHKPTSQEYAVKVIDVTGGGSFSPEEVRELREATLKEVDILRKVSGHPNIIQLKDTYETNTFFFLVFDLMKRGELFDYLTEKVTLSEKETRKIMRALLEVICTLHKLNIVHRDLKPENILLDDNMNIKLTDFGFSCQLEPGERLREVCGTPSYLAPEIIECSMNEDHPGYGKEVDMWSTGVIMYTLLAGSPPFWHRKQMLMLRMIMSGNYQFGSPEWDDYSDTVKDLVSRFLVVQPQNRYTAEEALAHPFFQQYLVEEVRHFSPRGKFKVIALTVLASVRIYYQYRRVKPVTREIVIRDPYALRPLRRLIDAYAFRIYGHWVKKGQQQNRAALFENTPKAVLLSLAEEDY
Test [20] addresses Serine/threonine-protein kinase pim-3 (Homo sapiens) (UniProt Q86V86). As to the kind of experiment: Inhibition of recombinant human Pim-3 (2 to end residues) at 1 uM using RSRHSSYPAGT as substrate measured after 40 mins in presence of [gamma33P]ATP by scintillation counting method relative to control.
For test [21], the system named is Hepatocyte growth factor receptor (Homo sapiens), P08581 [D1228N]. Put plainly: Inhibition of recombinant human MET A1209G/V1290L/D1246N mutant (974 to end residues) at 1 uM using KKKGQEEEYVFIE as substrate measured after 40 mins in presence of [gamma33P]ATP by scintillation counting method relative to control.
Test [22] concerns the target Tyrosine-protein kinase HCK (Homo sapiens) (UniProt P08631). As to the kind of experiment: Inhibition of recombinant human activated HCK (230 to 497 residues) at 1 uM using GGMEDIYFEFMGGKKK as substrate measured after 40 mins in presence of [gamma33P]ATP by scintillation counting method relative to control.
In test [23] the test system is HeLa. As to the kind of experiment: Antiproliferative activity against human HeLa cells assessed as inhibition of cell viability after 72 hrs by CCK-8 assay. The test is classed as functional, cell-based. In outline:
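Cells kept at 37 °C, 5% CO2 in DMEM or RPMI-1640 with 10% FBS and 1% penicillin/streptomycin, then seeded at 3000 cells/well (adherent) or 10,000 cells/well (suspension). Exposed to a range of concentrations for 72 h. CCK-8 added for 1-4 h before reading A450. […] Three independent experiments.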
A general note: Tetrazolium dyes change colour on reduction, which living cells bring about.

pIC50: −log10 of the molar value. Calls of active or inactive are those of the source. No cut-off for these calls is given here.

Chain of Mitogen-activated protein kinase 10 (Homo sapiens) (P53779 whole entry): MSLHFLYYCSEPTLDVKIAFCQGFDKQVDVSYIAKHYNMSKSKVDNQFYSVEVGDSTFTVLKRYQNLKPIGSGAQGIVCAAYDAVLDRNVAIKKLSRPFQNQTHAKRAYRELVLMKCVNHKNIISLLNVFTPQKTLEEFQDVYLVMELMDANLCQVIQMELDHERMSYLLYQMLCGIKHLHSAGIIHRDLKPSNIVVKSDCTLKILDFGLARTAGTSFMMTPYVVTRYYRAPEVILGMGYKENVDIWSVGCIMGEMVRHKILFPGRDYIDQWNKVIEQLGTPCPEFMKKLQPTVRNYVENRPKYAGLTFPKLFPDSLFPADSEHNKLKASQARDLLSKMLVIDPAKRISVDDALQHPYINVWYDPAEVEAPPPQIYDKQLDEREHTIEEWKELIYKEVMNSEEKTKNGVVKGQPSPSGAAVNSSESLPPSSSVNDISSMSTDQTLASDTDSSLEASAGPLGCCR
Chain of Serine/threonine-protein kinase 32B (Homo sapiens) (Q9NY57 whole entry): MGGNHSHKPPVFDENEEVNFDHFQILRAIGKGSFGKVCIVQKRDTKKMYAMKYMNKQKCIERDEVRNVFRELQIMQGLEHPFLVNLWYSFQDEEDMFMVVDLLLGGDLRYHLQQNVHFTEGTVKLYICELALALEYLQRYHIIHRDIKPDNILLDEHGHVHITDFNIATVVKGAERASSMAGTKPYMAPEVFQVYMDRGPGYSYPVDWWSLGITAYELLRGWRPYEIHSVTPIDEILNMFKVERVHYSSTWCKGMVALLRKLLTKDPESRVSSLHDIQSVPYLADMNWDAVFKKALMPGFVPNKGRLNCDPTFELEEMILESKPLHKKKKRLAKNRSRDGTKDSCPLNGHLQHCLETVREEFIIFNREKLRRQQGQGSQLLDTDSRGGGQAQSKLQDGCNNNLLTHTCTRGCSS
Chain of Tyrosine-protein kinase HCK (Homo sapiens) (P08631 2-526 limits assumed): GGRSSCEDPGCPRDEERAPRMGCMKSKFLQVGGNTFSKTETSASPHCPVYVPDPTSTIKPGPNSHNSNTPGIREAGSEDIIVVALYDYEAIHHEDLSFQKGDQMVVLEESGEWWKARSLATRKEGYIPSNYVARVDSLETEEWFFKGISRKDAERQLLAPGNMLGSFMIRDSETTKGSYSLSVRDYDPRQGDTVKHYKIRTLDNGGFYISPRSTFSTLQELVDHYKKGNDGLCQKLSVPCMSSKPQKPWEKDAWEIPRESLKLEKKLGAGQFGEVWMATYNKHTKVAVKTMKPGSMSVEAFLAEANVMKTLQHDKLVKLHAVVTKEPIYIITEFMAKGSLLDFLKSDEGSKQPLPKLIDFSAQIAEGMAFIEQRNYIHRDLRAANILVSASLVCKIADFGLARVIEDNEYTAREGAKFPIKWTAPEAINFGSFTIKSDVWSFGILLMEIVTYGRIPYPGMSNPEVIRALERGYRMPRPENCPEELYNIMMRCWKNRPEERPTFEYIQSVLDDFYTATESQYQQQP

For the compound `CN(C)C(=O)c1cc2cnc(Nc3ccc(NC(=O)CCCCCCCN=C=S)cc3)nc2n1C1CCCC1`, the viability at 0.25 µM in [1] came out at 77.9%. Also, the inhibition was found to be 20% in [2]; 59% in test [3]; 98% in [4]; 46% in [5]; 13% in test [6]; 9% in test [7]. In addition, the inhibition in test [8] is 85%; in test [10] it was 4%; in test [11] it was -4%; in test [12], 27%; in [13], 49%; in [14], 62%. For the same compound, the inhibition was 2% in test [16]; 16% in test [17]; -7% in [18]; 71% in test [19]; -8% in test [20]; 65% in [21]. Moreover, in test [22], the inhibition turned out to be 5%. Moreover, in test [9], the Activity was found to be 0.432%. For the same compound, in test [15], the inhibition entry is “Active”. Besides, in [23], the pIC50 is 5.73.
